{"source": "ChEMBL document CHEMBL4402601", "about": "“Discovery of a Silicon-Containing Pan-Genotype Hepatitis C Virus NS5A Inhibitor” (J Med Chem, 2020)", "key": {"Hepatitis C virus [1]": {"test_system": "Hepatitis C virus", "assay": "Resistance index, ratio of EC50 for Hepatitis C virus subtype 1a H77 subgenomic replicon expressing NS5A Y93N mutant infected in human HuH7 cells to EC50 for Hepatitis C virus subtype 1a H77 subgenomic replicon expressing NS5A infected in human HuH7 cells", "format": "functional, Hepacivirus hominis"}, "[2]": {"assay": "AUC (0 to 48 hrs) in dog at 5 mg/kg, po by UPLC-MS/MS analysis", "format": "ADME, organism-based, Canis lupus familiaris", "parameters": "time < 48 hr, dose 5 mg/kg, route oral", "conditions": "in vivo"}, "[3]": {"assay": "Ratio of drug distribution in mouse liver to drug distribution in mouse plasma measured after 0.5 hrs by UPLC-MS/MS analysis", "format": "ADME, cell-free", "outline": "(§1)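 Oral dosing in mice and rats; compound measured in plasma and liver by UPLC-MS/MS at each time point, n = 3 (mean ± SD). LPR is mean liver concentration divided by mean plasma concentration.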"}, "[4]": {"assay": "MRT in dog at 5 mg/kg, po by UPLC-MS/MS analysis", "format": "ADME, organism-based, Canis lupus familiaris", "conditions": "in vivo"}, "Hepatitis C virus [5]": {"test_system": "Hepatitis C virus", "assay": "Antiviral activity against Hepatitis C virus subtype 1b Con1 replicon expressing NS5A L31V mutant infected in human HuH7 cells assessed as reduction in viral replication incubated for 3 days by luciferase reporter gene assay", "format": "functional, organism-based, Hepacivirus hominis", "conditions": "subtype 1b Con1, Huh-7, 72 h", "outline": "(§2)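 NS5A resistance-associated variants introduced into GT1a-H77 or GT1b-Con1 replicons. In transient assays, each variant replicon was electroporated into a Huh-7-derived cell line. Inhibition measured as drop in luciferase signal. Percent inhibition computed per concentration; EC50 from 4-parameter logistic nonlinear fit. Fold resistance is variant EC50 relative to the matching reference replicon.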"}, "Hepatitis C virus [6]": {"test_system": "Hepatitis C virus", "assay": "Antiviral activity against Hepatitis C virus subtype 1a H77 subgenomic replicon expressing NS5A Q30K mutant infected in human HuH7 cells assessed as reduction in viral replication incubated for 3 days by luciferase reporter gene assay", "format": "functional, organism-based, Hepacivirus hominis", "conditions": "subtype 1a H77, Huh-7, 72 h", "outline": "as §2"}, "Hepatitis C virus [7]": {"test_system": "Hepatitis C virus", "assay": "Antiviral activity against Hepatitis C virus subtype 5a subgenomic replicon expressing NS5A infected in human HuH7 cells assessed as reduction in viral replication incubated for 3 days by luciferase reporter gene assay", "format": "functional, organism-based, Hepacivirus hominis", "conditions": "Huh-7, 72 h"}, "[8]": {"assay": "Tmax in dog at 5 mg/kg, po by UPLC-MS/MS analysis", "format": "ADME, organism-based, Canis lupus familiaris", "conditions": "in vivo"}, "Hepatitis C virus [9]": {"test_system": "Hepatitis C virus", "assay": "Antiviral activity against Hepatitis C virus subtype 1a H77 subgenomic replicon expressing NS5A Q30E mutant infected in human HuH7 cells assessed as reduction in viral replication incubated for 3 days by luciferase reporter gene assay", "format": "functional, organism-based, Hepacivirus hominis", "conditions": "subtype 1a H77, Huh-7, 72 h", "outline": "as §2"}, "[10]": {"assay": "Ratio of drug distribution in rat liver to drug distribution in rat plasma measured after 3 hrs by UPLC-MS/MS analysis", "format": "ADME, cell-free", "outline": "as §1"}, "Hepatitis C virus [11]": {"test_system": "Hepatitis C virus", "assay": "Resistance index, ratio of EC50 for Hepatitis C virus subtype 1b Con1 subgenomic replicon expressing NS5A Y93H mutant infected in human HuH7 cells to EC50 for Hepatitis C virus subtype 1b Con1 subgenomic replicon expressing NS5A infected in human HuH7 cells", "format": "functional, Hepacivirus hominis"}, "[12]": {"assay": "Drug distribution in rat plasma at 10 mg/kg, po incubated for 8 hrs by UPLC-MS/MS analysis", "format": "ADME, organism-based", "outline": "as §1"}, "Hepatitis C virus [13]": {"test_system": "Hepatitis C virus", "assay": "Antiviral activity against Hepatitis C virus subtype 1a H77 subgenomic replicon expressing NS5A M28T mutant infected in human HuH7 cells assessed as reduction in viral replication incubated for 3 days by luciferase reporter gene assay", "format": "functional, organism-based, Hepacivirus hominis", "conditions": "subtype 1a H77, Huh-7, 72 h", "outline": "as §2"}, "[14]": {"assay": "Drug distribution in rat liver at 10 mg/kg, po incubated for 8 hrs by UPLC-MS/MS analysis", "format": "ADME, organism-based", "conditions": "read-out: Drug uptake", "outline": "as §1"}, "[15]": {"assay": "AUC (0 to infinity) in dog at 5 mg/kg, po by UPLC-MS/MS analysis", "format": "ADME, organism-based, Canis lupus familiaris", "parameters": "dose 5 mg/kg, route oral, time infinity", "conditions": "in vivo"}, "[16]": {"assay": "Drug distribution in mouse plasma at 10 mg/kg, po incubated for 3 hrs by UPLC-MS/MS analysis", "format": "ADME, organism-based", "outline": "as §1"}, "Hepatitis C virus [17]": {"test_system": "Hepatitis C virus", "assay": "Resistance index, ratio of EC50 for Hepatitis C virus subtype 1a H77 subgenomic replicon expressing NS5A Q30K mutant infected in human HuH7 cells to EC50 for Hepatitis C virus subtype 1a H77 subgenomic replicon expressing NS5A infected in human HuH7 cells", "format": "functional, Hepacivirus hominis"}, "[18]": {"assay": "Cytotoxicity against human HuH7 cells assessed as reduction in cell viability incubated for 3 days by luciferase reporter gene assay", "format": "cell-based, Huh-7"}, "Hepatitis C virus [19]": {"test_system": "Hepatitis C virus", "assay": "Antiviral activity against Hepatitis C virus subtype 3a subgenomic replicon expressing NS5A infected in human HuH7 cells assessed as reduction in viral replication incubated for 3 days by luciferase reporter gene assay", "format": "functional, organism-based, Hepacivirus hominis", "conditions": "Huh-7, 72 h", "outline": "(§3)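 HCV replicon cell assay; inhibition of replication read as decrease in luciferase signal. Percent inhibition computed at each compound concentration; EC50 (pM) from nonlinear regression fit to a 4-parameter logistic equation. Values are means of triplicate wells, with each experiment run at least twice.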"}, "[20]": {"assay": "Toxicity in mouse assessed as effect on hepatological parameters at 300 mg/kg, po administered for 14 days and measured on day 14", "format": "organism-based", "conditions": "in vivo, 336 h", "outline": "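Mice randomised after acclimation into two groups of 5 males and 5 females. Compound at 300 mg/kg or vehicle alone given once daily by oral gavage for 14 days. Clinical signs observed daily. Body weight and food intake recorded on day 1, then twice weekly. Animals killed after the 14th dose.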"}, "Hepatitis C virus [21]": {"test_system": "Hepatitis C virus", "assay": "Antiviral activity against Hepatitis C virus subtype 1a H77 subgenomic replicon expressing NS5A infected in human HuH7 cells assessed as reduction in viral replication incubated for 3 days by luciferase reporter gene assay", "format": "functional, organism-based, Hepacivirus hominis", "conditions": "subtype 1a H77, Huh-7, 72 h", "outline": "as §3"}, "Hepatitis C virus [22]": {"test_system": "Hepatitis C virus", "assay": "Resistance index, ratio of EC50 for Hepatitis C virus subtype 1b Con1 subgenomic replicon expressing NS5A L31V mutant infected in human HuH7 cells to EC50 for Hepatitis C virus subtype 1b Con1 subgenomic replicon expressing NS5A infected in human HuH7 cells", "format": "functional, Hepacivirus hominis"}, "[23]": {"assay": "Drug distribution in rat liver at 10 mg/kg, po incubated for 0.5 hrs by UPLC-MS/MS analysis", "format": "ADME, organism-based", "conditions": "read-out: Drug uptake", "outline": "as §1"}, "Hepatitis C virus [24]": {"test_system": "Hepatitis C virus", "assay": "Resistance index, ratio of EC50 for Hepatitis C virus subtype 1b Con1 subgenomic replicon expressing NS5A L31W mutant infected in human HuH7 cells to EC50 for Hepatitis C virus subtype 1b Con1 subgenomic replicon expressing NS5A infected in human HuH7 cells", "format": "functional, Hepacivirus hominis"}, "[25]": {"assay": "Half life in mouse at 10 mg/kg, po by UPLC-MS/MS analysis", "format": "ADME, organism-based", "conditions": "in vivo", "outline": "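Overnight-fasted mice given a single 10 mg/kg oral dose in 2:2:96 (v/v) alcohol : Tween 80 : glucose injection. Plasma levels by UPLC-MS/MS. Bioavailability derived against a 2 mg/kg iv arm using the same formulation diluted 2.5 times with 10% glucose injection.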"}, "[26]": {"assay": "Metabolic stability in mouse liver microsomes assessed as compound remaining at 1 uM incubated for 60 mins by UPLC-MS/MS analysis", "format": "ADME, Microsome", "conditions": "read-out: Stability", "outline": "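Pooled mouse, rat or human liver microsomes (0.5 mg/mL) with 1 μM compound, 1 mM NADPH, 5 mM MgCl₂ and 100 mM potassium phosphate pH 7.4. Pre-incubated 5 min at 37 °C, started with NADPH, then run 60 min at 37 °C. Quenched with ice-cold acetonitrile containing internal standard; parent remaining measured by UPLC-MS/MS.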"}, "[27]": {"assay": "Drug distribution in mouse liver at 10 mg/kg, po incubated for 0.5 hrs by UPLC-MS/MS analysis", "format": "ADME, organism-based", "conditions": "read-out: Drug uptake", "outline": "as §1"}, "[28]": {"assay": "Cmax in dog at 5 mg/kg, po by UPLC-MS/MS analysis", "format": "ADME, organism-based, Canis lupus familiaris", "parameters": "dose 5 mg/kg, route oral", "conditions": "in vivo"}, "Hepatitis C virus [29]": {"test_system": "Hepatitis C virus", "assay": "Antiviral activity against Hepatitis C virus subtype 1a H77 subgenomic replicon expressing NS5A Y93H mutant infected in human HuH7 cells assessed as reduction in viral replication incubated for 3 days by luciferase reporter gene assay", "format": "functional, organism-based, Hepacivirus hominis", "conditions": "subtype 1a H77, Huh-7, 72 h", "outline": "as §2"}}, "data": [{"smiles": "COC(=O)N[C@H](C(=O)N1CCC[C@H]1C(=O)Nc1ccc([C@@H]2CC[C@@H](c3ccc(NC(=O)[C@@H]4CCCN4C(=O)[C@@H](NC(=O)OC)[C@@H](C)OC)cc3)N2c2cc(F)c(N3CC[Si](C)(C)CC3)c(F)c2)cc1)[C@@H](C)OC", "values": [{"measurement": "Ratio EC50", "setting": "Hepatitis C virus [1]", "value": ">203"}, {"measurement": "AUC", "setting": "[2]", "value": 8020, "unit": "ng·h/mL"}, {"measurement": "Kp at 0.5 h", "setting": "[3]", "value": 8.8}, {"measurement": "MRT", "setting": "[4]", "value": 17.5, "unit": "h"}, {"measurement": "EC50", "setting": "Hepatitis C virus [5]", "value": 0.00381, "unit": "nM"}, {"measurement": "EC50", "setting": "Hepatitis C virus [6]", "value": 0.0375, "unit": "nM"}, {"measurement": "EC50", "setting": "Hepatitis C virus [7]", "value": 0.0016, "unit": "nM"}, {"measurement": "Tmax", "setting": "[8]", "value": 5.3, "unit": "h"}, {"measurement": "EC50", "setting": "Hepatitis C virus [9]", "value": 0.216, "unit": "nM"}, {"measurement": "Kp at 3 h", "setting": "[10]", "value": 5.2}, {"measurement": "Ratio EC50", "setting": "Hepatitis C virus [11]", "value": 12.2}, {"measurement": "concentration at 8 h", "setting": "[12]", "value": 16.4, "unit": "ng/mL"}, {"measurement": "EC50", "setting": "Hepatitis C virus [13]", "value": 0.00237, "unit": "nM"}, {"measurement": "concentration at 8 h", "setting": "[14]", "value": 293, "unit": "ng/g"}, {"measurement": "AUC", "setting": "[15]", "value": 10100, "unit": "ng·h/mL"}, {"measurement": "concentration at 3 h", "setting": "[16]", "value": 308, "unit": "ng/mL"}, {"measurement": "Ratio EC50", "setting": "Hepatitis C virus [17]", "value": 30.5}, {"measurement": "CC50 at 72 h", "setting": "[18]", "value": "> 50000", "unit": "nM"}, {"measurement": "EC50", "setting": "Hepatitis C virus [19]", "value": 0.003, "unit": "nM"}, {"measurement": "Activity", "setting": "[20]", "value": "Non-Toxic"}, {"measurement": "EC50", "setting": "Hepatitis C virus [21]", "value": 0.0012, "unit": "nM"}, {"measurement": "Ratio EC50", "setting": "Hepatitis C virus [22]", "value": 2.3}, {"measurement": "concentration at 0.5 h", "setting": "[23]", "value": 359, "unit": "ng/g"}, {"measurement": "Ratio EC50", "setting": "Hepatitis C virus [24]", "value": 11.4}, {"measurement": "half-life", "setting": "[25]", "value": 8, "unit": "h"}, {"measurement": "remaining at 1 h, 1 µM", "setting": "[26]", "value": 60.4, "unit": "%"}, {"measurement": "concentration at 0.5 h", "setting": "[27]", "value": 436, "unit": "ng/g"}, {"measurement": "Cmax", "setting": "[28]", "value": 395, "unit": "ng/mL"}, {"measurement": "EC50", "setting": "Hepatitis C virus [29]", "value": "> 1", "unit": "nM"}]}]}
